In ChEMBL document CHEMBL4513216, “Probing the Open Global Health Chemical Diversity Library for Multistage-Active Starting Points for Next-Generation Antimalarials” (ACS Infect Dis, 2020) one finds cytotoxicity data, which are given here for 98 molecules.

Each structure is given as a SMILES string.

This data set is described as follows: Toxicity liver stage against HepG2, at 10uM. In kind it is cell-based. More on the design: test concentration 10 uM, cell line HepG2-A16-CD81EGFP. The conditions noted are these: human, HepG2-A16-CD81EGFP cells; read-out: INHIBITION
The essentials: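 Uninfected HepG2-A16-CD81EGFP cells, 3 × 10^3 per well, 1536-well, plated on prespotted compound at 10 μM final, parasite-free screening media added to match infected plates; puromycin 10 μM positive, DMSO 0.5% negative; run in parallel with 48 h PbLuc assay at 37 °C, 5% CO2; viability by CellTiter-Glo luminescence, normalized to controls.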
On to `Cc1c(C)n2c(SCC(=O)N3CCOCC3)nnc2[nH]c1=O`, for which the cytotoxicity at 10 µM came to 3.26%. Regarding `Cn1c(=O)c2sccc2n(Cc2ccccc2)c1=O`, the cytotoxicity at 10 µM was found to be 4.84%. Next, `COc1cc(CN2CCCC2c2cccc(F)c2)cc(OC)c1OC` (stereo not drawn): -2.03%. The result for `Cc1cc(C(=O)N2CCN(c3nc4ccccc4s3)CC2)no1` reads -110%. Next, `O=C(O)C1CCCN(c2nc3c(-c4ccccc4)csc3c(=O)[nH]2)C1` (stereo not drawn): -10.1%; `CC(C)CNC(=O)c1cn(C(C)C)cc2c(=O)[nH]nc1-2`: 0.583%; `C1CCN(c2nc(N3CCOCC3)nc3[nH]nnc23)CC1`: 8.95%. Regarding `O=C(Cn1ccc2ccccc21)N1CCC(Oc2ncccc2Br)CC1`, the cytotoxicity at 10 µM amounted to 4.51%. Next, `COc1ncc(NC(=O)c2ccco2)c(OC)n1`: -3.74%; `O=C(Nc1ccc2c(c1)OCO2)Nc1cnn(C2CCOCC2)c1`: -8.54%; `COc1cc(C(=O)NC(C)C)nc2c(C)cc(F)cc12`: 2.43%.

Consider `O=C(CC1CC1)NCc1cc(=O)n2c(n1)CN(Cc1ccoc1)CCC2`, for which the cytotoxicity at 10 µM is -20.6%. On to `CCCc1noc(C2CCN(C(=O)CCn3nc(C)cc3C)CC2)n1`, for which the cytotoxicity at 10 µM was 7.47%. For `CCOc1cc(C(=O)N2CCOCC2)cc2occc12`, the cytotoxicity at 10 µM is -4.92%. The result for `Cc1ccc(CN2C(=O)CCC2C(=O)Nc2cnn(C)c2)o1` (stereo not drawn) reads -3.72%; that for `Cc1noc(C)c1-c1cccc(CC2CCN(C(=O)CN)C2)n1` (stereo not drawn), -3.36%; that for `Cc1cccc(Nc2nccnc2C2CCCN(CC(=O)N(C)C)C2)n1` (stereo not drawn), -3.03%. Take `Cc1n[nH]c(C)c1-c1nccnc1CC1CCN(C(C)C)CC1`: the cytotoxicity at 10 µM is -5.36%. The result for `CC1CCCCN1c1nc2c(c(=O)[nH]1)CCN(Cc1ccccn1)C2` (stereo not drawn) reads -10.7%; that for `COc1cnc(C2(O)CCN(C(=O)c3scnc3C)CC2)c(OC)n1`, -6.41%; that for `Cc1nccn1-c1cccc(C2CCCN(C3CCCC3)C2)n1` (stereo not drawn), -12.7%.

On to `Cc1cncc(C2CCCN(C(=O)c3cn(C)nc3C)C2)n1` (stereo not drawn), for which the cytotoxicity at 10 µM was -7.91%. `CC(=O)N1CCCC(c2cccc(-n3ccnc3)n2)C1` (stereo not drawn): the cytotoxicity at 10 µM was -9.08%. On to `COc1ccc(CN2C[C@@H](O)[C@](O)(CNC(=O)c3ccccn3)C2)cc1`, for which the cytotoxicity at 10 µM came out at 8.46%. For the molecule `O=C1NCc2ccccc2CC12CCN(Cc1ccccc1Cl)CC2`, the cytotoxicity at 10 µM turned out to be 5.86%. Next, `CC(=O)Nc1ccc(CNC2COc3c2ccc(C)c3C)cc1` (stereo not drawn): 6.56%; `OCc1cccc(OCc2ccon2)c1`: 0.266%. `CC(C)CN(C(=O)COc1ccc(C(N)=O)cc1)C1CCN(C)CC1`: the cytotoxicity at 10 µM is -3.24%. As for `CN(C)c1ncc(NC(=O)c2cccc(Nc3cnn(C)c3)c2)cn1`, the cytotoxicity at 10 µM was -2.93%. Next, `COCC(C)NC(=O)c1sccc1-n1cnnn1` (stereo not drawn): -0.132%; `CC(C)c1nc(C(=O)N(C)c2ccc(Br)cn2)cs1`: 7.84%.

Take `COc1cccc(-c2nc(CNCCc3cccnc3)cs2)c1`: the cytotoxicity at 10 µM was -1.77%. `Cc1nc(-c2ccc(CC(=O)N3CCNC(=O)C3)cc2)cs1`: the cytotoxicity at 10 µM amounted to 6.14%. Next, `CC(=O)NCCCNCc1ccc(Cl)c2cccnc12`: -3.17%; `COc1cccnc1NC(=O)COc1c(C)cccc1C`: 0.819%. The result for `COc1cccc(NC(=O)NC(C)(C)c2noc(C)n2)c1` reads 7.35%; that for `CCC1CN(Cc2nnc(C3CC3)o2)CCN1CCOC` (stereo not drawn), 3.13%. The result for `CSCC(CCO)NC(=O)Nc1cccc(Br)c1C` (stereo not drawn) reads -3.7%. Regarding `CC(C)c1ncc2c(n1)CN(Cc1nc3c(F)cccc3[nH]1)CC2`, the cytotoxicity at 10 µM was determined as 1.09%. Regarding `Cn1c(SCC(O)COCc2ccccc2Cl)nnc1C1CC1` (stereo not drawn), the cytotoxicity at 10 µM is -2.24%.

As for `N#Cc1nccnc1NC1CCN(c2ccccc2OC(F)F)C1` (stereo not drawn), the cytotoxicity at 10 µM turned out to be 12.8%. For the molecule `CCN(C(=O)c1ccc2nncn2c1)C(C)Cc1ccc(OC)cc1` (stereo not drawn), the cytotoxicity at 10 µM was -5.53%.

For `Cn1cc(CCCNS(=O)(=O)N2CCCC2c2ccco2)cn1` (stereo not drawn), the cytotoxicity at 10 µM was determined as 9.38%. The result for `CCN(CC)c1ccc(NC(=O)NCC2(C(N)=O)CCOCC2)cn1` reads 7.15%; that for `CC(=O)c1ccc(OCC(=O)NS(=O)(=O)c2ccc(Cl)s2)cc1`, 1.77%. For the molecule `COc1ccc(CCn2cnnc2[S+](C)[O-])cc1` (stereo not drawn), the cytotoxicity at 10 µM is 3.4%.

Take `CC(=O)N(C)c1nc(Cn2nnnc2C2CCCC2)cs1`: the cytotoxicity at 10 µM came out at 2.11%.

With `CC(C)OCCN1CCN(c2ccc(Cl)cn2)CC1`, the cytotoxicity at 10 µM is -1.67%.

With `COc1ccccc1CNCc1nn(-c2ccccc2)c2c1CCC2`, the cytotoxicity at 10 µM was 34.4%. Next, `COc1ccc2c(c1)CC(NCCCn1cc(C)cn1)CC2` (stereo not drawn): 18%. Next, `CC1(C)Cc2ccc(C(=O)NC3CCS(=O)(=O)C3)c(O)c2O1` (stereo not drawn): 0.329%. Next, `O=C(CCC1CCCO1)NCCCC(=O)Nc1ccc(Cl)cc1` (stereo not drawn): -0.649%.

On to `CN(Cc1ccc(F)cc1)C(=O)NCC1(N2CCOCC2)CCSC1` (stereo not drawn), for which the cytotoxicity at 10 µM was -21.9%. Take `O=C(NCCOc1ccc(F)c(F)c1)NCc1ccncc1`: the cytotoxicity at 10 µM is -8.25%. The result for `N#Cc1ccc(OCCNc2cccc(C(=O)N3CCOCC3)c2)cc1` reads -2.96%; that for `O=C(Nc1cccc(CN2CCOC2=O)c1)N1CCSCC1`, -11.3%. Take `CCc1cnc(CN(C)C2CCN(CCS(C)(=O)=O)C2)o1` (stereo not drawn): the cytotoxicity at 10 µM was -3.94%. Next, `CN(C)C(=O)N1CC(C(=O)NCC2CC2)C2(CCOCC2)C1` (stereo not drawn): -95.1%; `C[C@H]1CN(C(=O)N(C)C)C[C@@]12CCN(c1ccsc1)C2=O`: -73.1%. Next, `CC(C)Nc1ncnc2c1CCN(C(=O)CN(C)C)CC2`: -70.9%; `Cc1cccc(C(=O)N2Cc3ccccc3C3(CCN(C)CC3)C2)n1`: -73.5%; `CC(=O)N1CCC(n2nccc2-c2cnc(N)nc2)CC1`: 1.3%.

Turning to `Cc1cc2c(=O)n(CCSc3cnn[nH]3)cnc2s1`, the cytotoxicity at 10 µM stood at 10.1%.

With `CC(Cn1ccnc1)NCc1ccc2nonc2c1` (stereo not drawn), the cytotoxicity at 10 µM is 2.57%. Regarding `COc1cccc2c1OCCCN(Cc1ncccc1C(=O)O)C2`, the cytotoxicity at 10 µM worked out at 4.12%.

On to `Cc1ccccc1C(Nc1ncnc2c1CCNC2)c1ccccc1` (stereo not drawn), for which the cytotoxicity at 10 µM was found to be 7.78%. Turning to `CCOCc1nccc(-c2ccc(OCC)c(C(=O)O)c2)n1`, the cytotoxicity at 10 µM amounted to 2.55%. Next, `Cc1nccc(N2CC[C@@H]3[C@@H](CCC(=O)N3CCc3ccccc3)C2)n1`: 2.19%. The result for `Cc1ccccc1SC1CCN(C(=O)[C@@H]2C[C@@H](N)CN2)CC1` reads -7.69%. The result for `O=C1[C@@H]2CN(c3ncnc4[nH]ccc34)C[C@]2(C(=O)O)CN1CC1CC1` reads 2.62%; that for `O=C(CN1C(=O)CCNC1=O)N1CCC2(CCc3ccccc32)CC1`, -11.2%. For the molecule `N[C@H]1CN(C(=O)c2ccc(CO)cc2)C[C@@H]1C1CC1`, the cytotoxicity at 10 µM came to 2.56%.

For `COC(=O)CCNC(=O)c1coc(COc2ccc(F)cc2)n1`, the cytotoxicity at 10 µM was -4.1%. The result for `CSCCc1nc(C(C)C)nn1-c1ccncc1C` reads 1.63%; that for `CCN(CC)C1CCN(c2nccc(C3CCCC3)n2)C1` (stereo not drawn), -12.7%; that for `CCN(C)CC(=O)N1CCC(c2cc(N3CCOCC3)nc(C)n2)CC1`, 6.9%. Next, `COCc1nc(CN2CC(=O)N(C)c3ccccc3C2=O)no1`: -6.03%; `CN1C[C@H]2CNC[C@@]2(C(=O)NC2CCN(c3ncccc3C#N)CC2)C1`: -0.766%. With `CC(C)[C@H]1CN(S(=O)(=O)c2cccnc2)C[C@@H]1N`, the cytotoxicity at 10 µM was determined as 1.31%. Next, `Cc1cccc(-c2ncc(CNC(C)Cc3ccncc3)cn2)c1` (stereo not drawn): -8.18%; `Cc1cc(C(=O)N2CCNC(c3ccccc3)C2)c2ccc(F)cc2n1` (stereo not drawn): 3.09%.

For `c1ccc(COc2ccccc2NC2CCOCC2)nc1`, the cytotoxicity at 10 µM was found to be 2.2%. The result for `Cc1nc(C)c(C(=O)N2CCCC(C(=O)c3nccn3C)C2)s1` (stereo not drawn) reads 2.3%. Next, `CCCc1cc(=O)[nH]c(-c2ccccc2CN(C)CCC(C)C)n1`: 3.53%.

For the molecule `Cc1cnccc1NCCn1ccnc1C1CCOC1` (stereo not drawn), the cytotoxicity at 10 µM came out at 3.8%. On to `CCCc1cc(NCCC2CCCOC2)n2nccc2n1` (stereo not drawn), for which the cytotoxicity at 10 µM was 3.63%. As for `N#Cc1ccc(C(=O)N2C[C@@H](CN3CCCC3)C[C@H](CO)C2)cc1`, the cytotoxicity at 10 µM was -2.86%. The result for `Cc1cc(N2CCN(Cc3ccccc3)CC(O)C2)cc(C)n1` (stereo not drawn) reads -17.4%. `CCN1CC2(CCC1=O)CCN(C(=O)c1ccc(Cl)cc1O)CC2`: the cytotoxicity at 10 µM is -12.8%. For the molecule `CN1CC(c2ccccc2)CC12CCN(C(=O)c1ccc(F)cc1)CC2` (stereo not drawn), the cytotoxicity at 10 µM was -12.1%. The result for `CCC1CCCN(Cc2nc(N)c3ccccc3n2)C1` (stereo not drawn) reads -11.2%; that for `COc1ccc(CCCC(=O)N2CCCC(n3cccn3)C2)cc1` (stereo not drawn), -7.36%. The result for `COc1ccccc1CC(=O)N1CCC(NCc2cc[nH]c2)CC1` reads 0.593%; that for `COCCN1C(=O)CC[C@@H]2[C@H]1CCN2Cc1ccc(C)s1`, -70.4%. Next, `Cc1noc(C)c1C(=O)N1Cc2ncn(C)c2C(COCC(C)C)C1` (stereo not drawn): -105%; `COc1cc(Br)c(CNC2CCCNC2=O)cc1OC` (stereo not drawn): 1.93%. As to `Cc1ccsc1C(=O)N1CC[C@@H](N(C)C)[C@@H]1Cc1cnn(C)c1`, the cytotoxicity at 10 µM is -77.6%. Next, `CN1CCNC(=O)C12CCN(Cc1ccco1)CC2`: -81.3%.
